Consider 19 compounds from ChEMBL document CHEMBL1135693, “Solid-phase synthesis of polyamine toxin analogues: potent and selective antagonists of Ca2+-permeable AMPA receptors” (J Med Chem, 2002).

Assay [1] has as its target T1, Glutamate receptor 1 (Homo sapiens, UniProt P42261). Kind of assay: Inhibition of the (-40 mV) current elicited by 100 uM glutamate by simultaneous co-application in xenopus oocytes injected with GluR1 flop RNA. It is filed as cell-based, Oocyte. The essentials: (§1)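 Two-electrode voltage clamp of stage V–VI Xenopus laevis oocytes (collagenase-isolated), injected with 5-30 ng GluR1 flop cRNA, recorded 3-14 days later in Ringer (pH 7.5; low-Ca2+ Ringer for high-current cells).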

Assay [2] in a line: Ratio of Ki value at -40 mV to that of -80 mV was determined. The assay is classed as functional.
The target of assay [3] is T1, Glutamate receptor 1. Kind of assay: Inhibition of the (-80 mV) current elicited by 100 uM glutamate by simultaneous co-application in xenopus oocytes injected with GluR1 flop RNA. It is filed as cell-based, Oocyte. The method, boiled down: as §1
Assay [4] is described as follows: Inhibition of the current elicited by 100 uM glutamate by simultaneous co-application of the antagonist in xenopus oocytes injected with a 1:1 mixture of GluR1 flop and GluR2 flop RNA as well as GluR5(Q). Particulars: oocyte. The assay is classed as functional, cell-based, Xenopus laevis. The essentials: (§2)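 Xenopus laevis oocytes (stage V–VI) injected with 5-30 ng cRNA, either 1:1 GluR1 flop + GluR2 flop or GluR5(Q) flop. After 3-14 days, two-electrode voltage clamp recordings were made in Ringer pH 7.5 (low-Ca2+ Ringer if currents were high). […] Values are means of two independent measurements in triplicate.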

Assay [5] can be described thus: Inhibition of the current elicited by 100 uM glutamate by simultaneous co-application of the antagonist in xenopus oocytes injected with a 1:1 mixture of GluR1 flop and GluR2 flop RNA. The assay is classed as functional, cell-based, Xenopus laevis. Particulars: oocyte. The method, boiled down:
as §2

T1 sequence (P42261 whole entry): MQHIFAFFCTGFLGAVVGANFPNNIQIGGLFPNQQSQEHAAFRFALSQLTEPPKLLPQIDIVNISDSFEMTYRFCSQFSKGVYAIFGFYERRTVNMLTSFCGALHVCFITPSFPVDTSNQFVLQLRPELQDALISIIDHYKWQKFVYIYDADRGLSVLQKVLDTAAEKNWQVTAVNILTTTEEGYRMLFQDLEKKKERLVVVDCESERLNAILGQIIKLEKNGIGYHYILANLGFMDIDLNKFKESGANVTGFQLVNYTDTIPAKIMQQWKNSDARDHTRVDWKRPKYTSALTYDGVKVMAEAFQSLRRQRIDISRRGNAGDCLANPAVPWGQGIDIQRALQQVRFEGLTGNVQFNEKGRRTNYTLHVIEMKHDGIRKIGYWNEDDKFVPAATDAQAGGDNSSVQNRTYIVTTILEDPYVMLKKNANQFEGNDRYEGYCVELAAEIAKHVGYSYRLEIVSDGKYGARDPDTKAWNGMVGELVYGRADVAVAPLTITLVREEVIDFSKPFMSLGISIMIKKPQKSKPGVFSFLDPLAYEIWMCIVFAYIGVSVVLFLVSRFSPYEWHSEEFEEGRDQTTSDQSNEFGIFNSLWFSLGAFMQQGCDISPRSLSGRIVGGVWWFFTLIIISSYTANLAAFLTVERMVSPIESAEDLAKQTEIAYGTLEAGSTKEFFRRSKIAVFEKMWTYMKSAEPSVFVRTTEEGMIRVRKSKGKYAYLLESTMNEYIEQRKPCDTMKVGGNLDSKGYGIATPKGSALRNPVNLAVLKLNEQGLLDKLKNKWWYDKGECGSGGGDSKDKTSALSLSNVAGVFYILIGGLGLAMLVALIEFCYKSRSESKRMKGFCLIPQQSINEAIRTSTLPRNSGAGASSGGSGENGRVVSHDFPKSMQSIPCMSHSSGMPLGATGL

A word on the Ki: it is the equilibrium dissociation constant of an inhibitor or competing ligand from its target. With `CCCCCC(=O)NC(Cc1ccc(O)cc1)C(=O)NCCCCCCCCNCCCN` (configuration not stated), the figures for the Ki at Glutamate receptor 1 [1] and at Glutamate receptor 1 [3] were 1 µM and 0.068 µM, respectively. In addition, the Ratio in assay [2] came to 14.7.
As to `CCCC(=O)NC(Cc1ccc(O)cc1)C(=O)NCCCCCCCNCCCCN` (configuration not stated), the Ki stood at 3 µM on Glutamate receptor 1 [1], 0.168 µM on Glutamate receptor 1 [3], 0.29 µM in assay [4] and 1.6 µM in assay [5]. In assay [2], the Ratio came out at 18.
As for `CC(C)(C)C(=O)NC(Cc1ccc(O)cc1)C(=O)NCCCCCCCCNCCCN` (configuration not stated), the values for the Ki on Glutamate receptor 1 [1] and on Glutamate receptor 1 [3] were 0.14 µM and 0.09 µM, respectively. Besides, in assay [2], the Ratio came to 1.6.
As to `NCCCNCCCCCCCCNC(=O)C(Cc1ccc(O)cc1)NC(=O)c1ccccn1` (configuration not stated), the results for the inhibition constant Ki on Glutamate receptor 1 [1] and at Glutamate receptor 1 [3] were 0.17 µM and 0.13 µM, respectively. Moreover, in assay [2], the Ratio was 1.3.
The corresponding values for `NCCCNCCCCCCCCNC(=O)C(Cc1ccc(O)cc1)NC(=O)c1ccncc1` (configuration not stated) are 0.33 µM, 0.064 µM and 5.1.
On to `CCCC(=O)NC(Cc1ccc(O)cc1)C(=O)NCCCCCCNCCCCCN` (configuration not stated), for which the Ki is > 10 µM on Glutamate receptor 1 [1], 0.468 µM on Glutamate receptor 1 [3], 0.8 µM in assay [4] and 6.4 µM in assay [5].
In the case of `CCCC(=O)NC(Cc1ccc(O)cc1)C(=O)NCCCCCCCCNCCCN` (configuration not stated), the Ki is 8 µM at Glutamate receptor 1 [1], 0.065 µM at Glutamate receptor 1 [3], 0.25 µM in assay [4] and > 10 µM in assay [5].
As for `CCCC(=O)NC(Cc1ccc(O)cc1)C(=O)NCCCCNCCCCCCCN` (configuration not stated), the Ki on Glutamate receptor 1 [1] was 0.135 µM; on Glutamate receptor 1 [3] it was 0.038 µM; in assay [4] it was 0.06 µM; in assay [5] it was > 10 µM. Also, the Ratio in assay [2] came out at 3.6.
For `CCCC(=O)NC(Cc1ccc(O)cc1)C(=O)NCCCCCNCCCCCCN` (configuration not stated), the inhibition constant (Ki) at Glutamate receptor 1 [1] amounted to 0.287 µM; at Glutamate receptor 1 [3] it was 0.0033 µM; in assay [4], 2.2 µM; in assay [5], 5.2 µM. Also, the Ratio in assay [2] was 86.
Consider `NCCCNCCCCCCCCNC(=O)C(Cc1ccc(O)cc1)NC(=O)Cc1ccccc1` (configuration not stated), for which the values for the Ki on Glutamate receptor 1 [1] and on Glutamate receptor 1 [3] were 0.25 µM and 0.11 µM, respectively. In addition, in assay [2], the Ratio was 2.3.
On to `NCCCNCCCCCCCCNC(=O)C(Cc1ccc(O)cc1)NC(=O)c1cccnc1` (configuration not stated), for which the values for the Ki at Glutamate receptor 1 [1] and on Glutamate receptor 1 [3] were 0.21 µM and 0.088 µM, respectively. Besides, in assay [2], the Ratio worked out at 2.4.
Take `CCC(=O)NC(Cc1ccc(O)cc1)C(=O)NCCCCCCCCNCCCN` (configuration not stated): the Ki is 0.28 µM on Glutamate receptor 1 [1] and 0.1 µM at Glutamate receptor 1 [3]. Also, the Ratio in assay [2] worked out at 2.8.
On to `NCCCNCCCCCCCCNC(=O)C(Cc1ccc(O)cc1)NC(=O)/C=C/c1ccccc1` (configuration not stated), for which the Ki came out at 0.17 µM at Glutamate receptor 1 [1] and 0.11 µM at Glutamate receptor 1 [3]. Besides, the Ratio in assay [2] was 1.5.
Consider `CC(=O)NC(Cc1ccc(O)cc1)C(=O)NCCCCCCCCNCCCN` (configuration not stated), for which the figures for the inhibition constant (Ki) at Glutamate receptor 1 [1] and on Glutamate receptor 1 [3] were 0.3 µM and 0.22 µM, respectively. Further, in assay [2], the Ratio was found to be 1.4.
Turning to `CCCC(=O)NC(Cc1ccc(O)cc1)C(=O)NCCCNCCCCNCCCN` (configuration not stated), the Ki at Glutamate receptor 1 [1] was 170 µM; on Glutamate receptor 1 [3] it was 22 µM; in assay [4], 0.015 µM; in assay [5], > 5 µM.
Turning to `NCCCNCCCCCCCCNC(=O)C(Cc1ccc(O)cc1)NC(=O)C1CCCCC1` (configuration not stated), the Ki came out at 0.24 µM on Glutamate receptor 1 [1] and 0.078 µM at Glutamate receptor 1 [3]. The Ratio in assay [2] was determined as 3.1.
For `NCCCNCCCCCCCCNC(=O)C(Cc1ccc(O)cc1)NC(=O)CCc1ccccc1` (configuration not stated), the Ki on Glutamate receptor 1 [1] was determined as 0.254 µM; on Glutamate receptor 1 [3], 0.25 µM. For the same compound, the Ratio in assay [2] came to 1.
As for `NCCCNCCCCCCCCNC(=O)C(Cc1ccc(O)cc1)NC(=O)c1ccccc1` (configuration not stated), the figures for the Ki on Glutamate receptor 1 [1] and at Glutamate receptor 1 [3] were 0.25 µM and 0.13 µM, respectively. In addition, the Ratio in assay [2] was 1.9.
For `CCCC(=O)NC(Cc1ccc(O)cc1)C(=O)NCCCCCCCCCNCCN` (configuration not stated), the inhibition constant Ki on Glutamate receptor 1 [1] is 6.2 µM; on Glutamate receptor 1 [3], 0.41 µM; in assay [4] it was 2.1 µM; in assay [5], > 10 µM.
